Assay outcomes: PubChem, Broad Institute
RAD52 anneal inh: blocks human RAD52 DNA annealing. inhibition, % at 18.7 µM. 360,000 tested, 0.46% active. recombinant RAD52 DNA annealing, FRET fluorescence. P43351;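 active = every replicate showing at least 50% inhibition; inconclusive = mean inhibition at least 50% but not in every replicate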
PglD DTNB: PglD (C. jejuni) enzyme inhibition. 360,000 tested, 0.098% active. inhibition, % at 12.5 µM. purified PglD enzyme, DTNB colorimetric CoA detection; in the data active = inhibition above about 16%, passing the limit was not always enough; inconclusive = no clear call, values can overlap the other calls
XiGFP reactiv: reactivates the inactive X chromosome in mouse fibroblasts | XiGFP mouse fibroblasts, % GFP-positive cells imaging, 3 d; cells co-treated with 5-aza-dC sensitizer; scaled so ellipticine positive control = 100% | AID 743238 | 360,000 tested, 0.055% active | activation, % at 7.58 µM;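 active = mean normalized replicate activation at least 10% and every replicate at or above 10%; inconclusive = only one of the two criteria met; inactive = mean below 10% and not all replicates reach 10%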;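 note: 0% = median of on-plate neutral control wells and 100% = ellipticine 6 µM median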
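System: XiGFP fibroblasts, SV40-immortalized. Medium: DMEM plus 5-aza-dC sensitizer. Doses: single point. Timing: 3 d treatment, 15 min room-temperature fixation. Control set: ellipticine 6 µM.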
E-sel inducer: induces E-selectin expression in human endothelial cells; HUVEC E-selectin immunofluorescence imaging; normalized: neutral wells 0, TNF-alpha wells 100; activation, % at 7.58 µM; 260,000 tested, 0.37% active;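 active = mean E-selectin-positive cell signal at least 10% of the positive control, reached in at least 60% of replicates, without over 20% cell loss; inconclusive = no rule given, readout overlaps actives, possibly toxicity-flagged; inactive = the rest, including those meeting only one limit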
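Material: HUVEC primary endothelial cells; Amount: 3,000 cells per well; Dosing: single concentration; Medium: EGM-2 growth medium on 0.1% gelatin-coated wells; Read-out basis: percent E-selectin-positive cells; Signal: immunofluorescence imaging; Control set: TNF-alpha, DMSO.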
RAD54 branch: inhibitors of human RAD54 branch migration | 360,000 tested, 0.14% active | inhibition, % at 10.4 µM | RAD54 Holliday junction branch migration, FAM/BHQ fluorescence;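 active = mean normalized replicate activity at least 40 and at least half of replicates scoring 40 or more; inconclusive = only one of the two criteria met; inactive = mean below 40 and under half of replicates reaching 40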;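 note: 0% = median of neutral control wells and 100% = median of positive control wells; inhibitors cause a drop in the FAM fluorescence signal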
Target sequence (Q92698 whole entry, looked up): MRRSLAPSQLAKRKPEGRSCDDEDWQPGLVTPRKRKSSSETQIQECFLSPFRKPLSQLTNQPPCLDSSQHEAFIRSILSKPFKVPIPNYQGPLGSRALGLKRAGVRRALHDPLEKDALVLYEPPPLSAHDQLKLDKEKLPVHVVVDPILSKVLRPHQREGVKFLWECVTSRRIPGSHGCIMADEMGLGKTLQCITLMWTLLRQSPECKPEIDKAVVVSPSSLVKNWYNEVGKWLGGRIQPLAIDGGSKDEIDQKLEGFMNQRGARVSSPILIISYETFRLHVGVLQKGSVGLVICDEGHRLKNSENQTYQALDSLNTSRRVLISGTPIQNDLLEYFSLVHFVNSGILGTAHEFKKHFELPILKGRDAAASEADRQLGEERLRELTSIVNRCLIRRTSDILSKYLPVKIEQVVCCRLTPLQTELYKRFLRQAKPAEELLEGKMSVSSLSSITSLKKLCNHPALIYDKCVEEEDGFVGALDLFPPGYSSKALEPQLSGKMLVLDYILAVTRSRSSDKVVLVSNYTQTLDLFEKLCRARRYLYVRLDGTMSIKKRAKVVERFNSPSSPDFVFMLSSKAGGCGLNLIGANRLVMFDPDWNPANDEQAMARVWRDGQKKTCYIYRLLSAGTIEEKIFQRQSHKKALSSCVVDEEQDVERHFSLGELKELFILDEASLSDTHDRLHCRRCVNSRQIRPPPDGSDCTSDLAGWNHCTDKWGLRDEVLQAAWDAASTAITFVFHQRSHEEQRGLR
Ecoli rRNA inh: inhibits bacterial ribosomal RNA function over humanized ribosomes; E. coli WT GFP vs humanized-ribosome RFP mutants, fluorescence, 24 h; hits give low values; DMSO median 0, no signal -100; 350,000 tested, 1.6% active; GFP signal change (wild-type ribosome), % (test concentration not listed);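 active = significant combined selectivity score with lowered wild-type GFP, culture density cut under 30%, mutant RFP and density less affected; inactive = any of these conditions unmet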
AID977621: growth inhibition of wild-type GFP E. coli, dose response, H69 mutant RFP, cherry-pick; shares compounds with Ecoli rRNA inh; E. coli wild-type GFP strain growth, fluorescence, 24 h; activity change, negative = inhibition at 50 µM; 1,900 tested, under 10 active;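 active = Wild-type ribosome reporter drop at least double the humanized mutant ribosome reporter drop, growth loss under a set limit; inconclusive = no clear call, values can overlap the other calls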;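 note: wild-type GFP and H69 mutant RFP strains grown together 50/50 in each well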
AID977628: E. coli growth inhibition, wild-type GFP versus h24 humanized RFP strain, dose response, h24 mutant RFP vs wild-type GFP, cherry-pick; E. coli WT GFP strain growth, fluorescence, 24 h; AID 977628; 1,900 tested, under 10 active; shares compounds with Ecoli rRNA inh; activity change, negative = inhibition at 50 µM;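 active = compound lowering the normal-ribosome reporter at least twice as much as the humanized-ribosome reporter, growth loss under a set limit; inconclusive = no clear call, values can overlap the other calls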;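 note: wild-type GFP and h24 humanized RFP strains co-cultured 1 to 1 per well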
The depositor's hits bear a star; ? = inconclusive; . = no result shown. An excerpt weighted towards active compounds, which were near 2% of everything screened.

SMILES	RAD52 anneal inh	PglD DTNB	XiGFP reactiv	E-sel inducer	RAD54 branch	Ecoli rRNA inh	AID977621	AID977628
O=C(Nc1ccc(F)cc1)N1CCCCN2[C@H](CO)[C@@H](c3ccc(-c4cccc(F)c4)cc3)[C@H]2C1	33	5	0	0	21	-59	.	.
CCN(C(=O)c1cnc(OC)cc1C(F)(F)F)c1ccc(Cl)cc1	0	5	0	.	-1	.	.	.
Cc1ccc(C(=O)NC(=C(Cl)Cl)S(=O)(=O)c2ccc(C)cc2)cc1	.	7	.	.	-4	.	.	.
Cc1ccc(Cc2c(-c3ccc(C#N)cc3)nc3ccc(Br)cn23)cc1	-38	-3	0	.	-6	-28*	9	2.9
C/C=C/c1ccc([C@@H]2[C@@H](CO)N3C(=O)CN(C(=O)Nc4ccc(F)cc4)C[C@@H]23)cc1	12	.	0	0	.	0	.	.
COc1ccc(CC(=O)Nc2cc(S(=O)(=O)Nc3ccc(OC)cc3)ccc2OC)cc1	-29	3	0	.	-8	-18*	-15	-17
CCCC[n+]1ccn(-c2nc3ccccc3nc2[N-]S(=O)(=O)c2cccs2)c1	-11	-2	0	2	94*	-26*	.	-8.4
O=C(NC1CCCCC1)C(c1cccc2ccccc12)n1c(=O)c(-c2ccco2)nc2ccccc21 (stereo unspecified)	-36	.	0	1	.	-23*	-17	-9.7
CCOC(=O)c1cccc(OS(=O)(=O)Cc2ccccc2)c1	-6	-2	0	0	-9	-26*	-9.1	.
COc1ccc(N2C(=O)C3C(c4ccc(C(=O)O)cc4)NC(Cc4ccccc4)(C(=O)O)C3C2=O)c([N+](=O)[O-])c1 (stereo unspecified)	-13	.	0	4	.	-19*	3.8	3.9
O=C(COC(=O)c1ccccc1O)NNC(=O)c1ccc(Br)cc1	-4	-3	0	-2	2	4	.	.
O=C(C[C@H]1CC[C@H]2[C@@H](COC[C@H](O)CN2CCc2ccccc2)O1)NCCCN1CCOCC1	-21	0	0	0	-1	-9	.	.
C=C(C)Cn1c(SCC(=O)O)nc2c1c(=O)[nH]c(=O)n2C	-9	-1	0	.	16	-12*	?	?
COC(=O)CC#C[C@H](C)[C@@H](NS(=O)(=O)c1ccc([N+](=O)[O-])cc1)C(C)(C)C	-9	.	0	0	.	-13*	?	?
CN(Cc1nnc(-c2ccc(F)cc2)o1)c1ccccc1	-37	4	0	.	5	-26*	-7.6	-7
CN1C(=O)c2cccc3c(S(=O)(=O)NCCc4ccccc4)ccc1c23	-15	-1	0	.	-3	-23*	?	.
COc1ccc(N=Nc2cc(OC)c(N)cc2OC)cc1	-8	-2	0	0	-2	-10	.	.
C[C@@H]1CCCCO[C@H](CN(C)C)[C@H](C)CN([C@@H](C)CO)C(=O)c2cc(NC(=O)Nc3cccc4ccccc34)ccc2O1	33	-1	0	0	12	-36*	-3.2	0.029
Cc1ccc(S(=O)(=O)c2c(CO)c(-c3ccccc3)nn2C)cc1	-11	.	0	.	.	-11	.	.
CNC(=O)c1ccsc1NC(=O)c1ccc2c(c1)CCCC2	-28	-4	0	1	-2	-26*	?	.
Cc1[nH][nH]c(=O)c1C(c1c(C)[nH][nH]c1=O)c1cn(Cc2ccc(F)cc2)c2ccccc12	.	-2	.	.	-2	.	.	.
Cc1nn(-c2ccc(N3CCCCC3)nn2)c(C)c1CCC(=O)Nc1ccc(F)cc1	-6	2	0	.	1	-28*	-17	?
COc1ccc(NC(=O)c2cccc(Oc3ccc([N+](=O)[O-])cc3Cl)c2)cc1	-1	.	0	0	.	-24*	1.8	-2.2
CC(C)(C)Nc1nc(Cl)nc(NCc2ccccc2)n1	-25	-1	0	.	7	-45	.	.
N#Cc1nc(COc2cccc(Cl)c2)oc1N1CCCC1	-1	-1	0	0	-17	-33*	-9.6	-9.9
SMILES	RAD52 anneal inh	PglD DTNB	XiGFP reactiv	E-sel inducer	RAD54 branch	Ecoli rRNA inh	AID977621	AID977628
C[C@H](CO)N1C[C@H](C)[C@H](CN(C)S(=O)(=O)c2cn(C)cn2)Oc2ccc(NC(=O)Nc3ccccc3)cc2CC1=O	7	3	-1	0	-3	5	.	.
O=C(O)CC1NC(=S)N(c2ccccc2)C1=O (stereo unspecified)	.	-1	.	.	-10	.	.	.
c1ccc(CSCc2ccccc2)cc1	8	-2	.	.	-12	-25*	4.9	0.76
Fc1cccc(Cc2c(-c3ccco3)nc3c4ccccc4ccn23)c1	-124	4	0	0	0	-21*	-9.8	.
Cc1cccc(NCC(=O)N/N=C/c2cccc(Br)c2)c1	-2	.	0	1	.	0	.	.
COc1cccc(C(=O)C2CCCN(C/C=C/c3ccccc3OC)C2)c1 (stereo unspecified)	-32	1	0	.	-8	-29*	?	?
C[C@@H]1CCn2cc(nn2)COC[C@@H](Cc2ccccc2)NC1=O	16	.	0	0	.	4	.	.
O=C1/C(=C/c2ccncc2)Cc2ccccc21	-4	4	0	0	14	3	.	.
COc1ccc(-c2noc(=O)n2Cc2ccccc2Cl)cc1	-8	3	0	.	1	-15*	.	0.49
CCc1ccc(OCC(=O)NCc2ccco2)c(Br)c1	-18	-3	.	.	1	-21*	-3.9	.
COC(=O)c1ccc(C(=O)Nc2ccc3nc(-c4ccncc4)[nH]c3c2)cc1	-16	-1	0	0	8	-28*	-3.4	-3.2
COc1ccc(-c2ccc(C3[C@H]4CNC[C@@H]3N4Cc3cc(OC)cc(OC)c3)cc2)cc1 (stereo partly specified)	42	.	0	0	.	2	.	.
CC(=O)NCCOc1nc(N2CCCCC2)nc(N2CCCCC2)n1	-9	-1	0	4	9	-25*	-6.6	-10
CNC[C@@H]1Oc2ccc(NC(=O)Nc3ccc(F)cc3)cc2C(=O)N([C@H](C)CO)C[C@H]1C	-7	12	0	0	12	2	.	.
COc1cccc(S(=O)(=O)Nc2ccc3c(c2)C(=O)N(C)[C@H]2CC[C@@H](CC(=O)NCC4CCCCC4)O[C@@H]2CO3)c1	6	0	0	0	-1	1	.	.
